ChEMBL document CHEMBL1817602, “Synthesis of benzo[3,4]azepino[1,2-b]isoquinolin-9-ones from 3-arylisoquinolines via ring closing metathesis and evaluation of topoisomerase I inhibitory activity, cytotoxicity and docking study” (Bioorg Med Chem, 2011)
Calls of active or inactive are those of the source. No cut-off for these calls is given here.

Experiments:
A549 = assay: Cytotoxicity against human A549 cells after 48 hrs by MTT assay; type: functional, cell-based; conditions: A549, 48 h
Outline: (§1)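 Cells seeded at 10^5 cells/mL in 100 µL RPMI-1640 with 10% FBS; compounds added at various concentrations after 24 h and incubated 48 h. MTT (5 mg/mL stock in PBS, 50 µL per well) was added for a further incubation. Medium was discarded, formazan dissolved in DMSO, and absorbance read at 540 nm.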

HCT-15 = assay: Cytotoxicity against human HCT15 cells after 48 hrs by MTT assay; type: functional, cell-based; conditions: HCT-15, 48 h; outline: as §1
SK-OV-3 = assay: Cytotoxicity against human SKOV3 cells after 48 hrs by MTT assay; type: functional, cell-based; conditions: SK-OV-3, 48 h; outline: as §1
SK-MEL-2 = assay: Cytotoxicity against human SK-MEL-2 cells after 48 hrs by MTT assay; type: functional, cell-based; conditions: SK-MEL-2, 48 h; outline: as §1
Bos taurus [1] = organism: Bos taurus; assay: Inhibition of calf thymus topoisomerase 1-mediated relaxation of supercoiled pBR322 DNA at 20 to 100 uM after 30 mins using ethidium bromide staining by UV-light transillumination analysis
Outline: (§2)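 Plasmid pBR322 (200 ng) with 0.3 U calf thymus topo I, compound at final 20 or 100 μM, 37 °C for 30 min in relaxation buffer (35 mM Tris–HCl pH 8.0, 72 mM KCl, MgCl2, DTT, spermidine, 0.01% BSA). Stopped with SDS loading mix, run on 1% agarose in TBE for 10 h, stained with ethidium bromide (0.5 μg/mL), and UV-visualized and quantitated. Scored semiquantitatively against camptothecin.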

Bos taurus [2] = organism: Bos taurus; assay: Inhibition of calf thymus topoisomerase 1-mediated relaxation of supercoiled pBR322 DNA at 20 to 100 uM after 30 mins using ethidium bromide staining by UV-light transillumination analysis relative to camptothecin; outline: as §2

For `C=CCn1c(-c2cc(OC)c(OC)cc2COCOC)cc2ccccc2c1=O`, the IC50 (A549) was 88.1 µM, the IC50 (HCT-15) was 78.7 µM and the IC50 (SK-OV-3) was 37.7 µM. The IC50 (SK-MEL-2) was 75 µM and the inhibition (Bos taurus [1]) was “Active”.

Compound `C=CCn1c(-c2cc3c(cc2C=C)OCO3)cc2ccccc2c1=O` has an IC50 (A549) of 19.3 µM, an IC50 (HCT-15) of 11.2 µM and an IC50 (SK-OV-3) of 13.6 µM. For the same compound, the IC50 (SK-MEL-2) was 9.36 µM and the inhibition (Bos taurus [1]) was “Active”.

Compound `C=CCn1c(-c2cc3c(cc2COCOC)OCO3)cc2ccc(OC)c(OC)c2c1=O` has an IC50 (A549) of 29.9 µM, an IC50 (HCT-15) of 28.2 µM and an IC50 (SK-OV-3) of over 100 µM. For the same compound, the IC50 (SK-MEL-2) was 27.4 µM and the inhibition (Bos taurus [1]) was “inactive”.

For `C=CCn1c(-c2cc3c(cc2C=O)OCO3)cc2ccc(OC)c(OC)c2c1=O`, the IC50 (A549) was 85.1 µM, the IC50 (HCT-15) was 63.9 µM and the IC50 (SK-OV-3) was 61.7 µM. The IC50 (SK-MEL-2) was 71.2 µM and the inhibition (Bos taurus [1]) was “Active”.

`CC[C@@]1(O)C(=O)OCc2c1cc1n(c2=O)Cc2cc3ccccc3nc2-1` [CAMPTOTHECIN] gave an IC50 (A549) of 0.091 µM, an IC50 (HCT-15) of 0.166 µM and an IC50 (SK-OV-3) of 2.54 µM. The IC50 (SK-MEL-2) was 7.86 µM and the inhibition (Bos taurus [1]) was “Active”.

`COc1ccc2cc3n(c(=O)c2c1OC)CC=Cc1cc2c(cc1-3)OCO2` gave an IC50 (A549) of 7.45 µM, an IC50 (HCT-15) of 6.34 µM and an IC50 (SK-OV-3) of 2.8 µM. The IC50 (SK-MEL-2) was 2.54 µM and the inhibition (Bos taurus [1]) was “Active”.

`COCOCc1cc(OC)ccc1-c1cc2ccccc2c(=O)[nH]1` showed an IC50 (A549) of 45.3 µM, an IC50 (HCT-15) of 27.5 µM and an IC50 (SK-OV-3) of 75.5 µM. For the same compound, the IC50 (SK-MEL-2) was 97.6 µM and the inhibition (Bos taurus [1]) was “Active”.

`C=CCn1c(-c2cc3c(cc2COCOC)OCO3)cc2ccccc2c1=O` showed an IC50 (A549) of 19.8 µM, an IC50 (HCT-15) of 36.1 µM and an IC50 (SK-OV-3) of 29.5 µM. For the same compound, the IC50 (SK-MEL-2) was 15.4 µM and the inhibition (Bos taurus [1]) was “Active”.

With `C=CCn1c(-c2ccc(OC)cc2C=C)cc2ccccc2c1=O` the IC50 (A549) was 17.2 µM, the IC50 (HCT-15) was 22.8 µM and the IC50 (SK-OV-3) was 43.8 µM. The IC50 (SK-MEL-2) was 11.6 µM and the inhibition (Bos taurus [1]) was “Active”.

Compound `C=CCn1c(-c2ccc(OC)cc2C=O)cc2ccccc2c1=O` has an IC50 (A549) of 88.1 µM, an IC50 (HCT-15) of 56.5 µM and an IC50 (SK-OV-3) of 65.5 µM. For the same compound, the IC50 (SK-MEL-2) was 88.9 µM and the inhibition (Bos taurus [1]) was “Active”.

`C=CCn1c(-c2cc3c(cc2C=C)OCO3)cc2ccc(OC)c(OC)c2c1=O` was tested, and the IC50 (A549) was over 100 µM, the IC50 (HCT-15) was over 100 µM and the IC50 (SK-OV-3) was over 100 µM. For the same compound, the IC50 (SK-MEL-2) was over 100 µM and the inhibition (Bos taurus [1]) was “inactive”.

`COc1cc2c(cc1OC)-c1cc3ccccc3c(=O)n1CC=C2` gave an IC50 (A549) of 14.8 µM, an IC50 (HCT-15) of 21.3 µM and an IC50 (SK-OV-3) of 11 µM. The IC50 (SK-MEL-2) was 6.23 µM and the inhibition (Bos taurus [1]) was “Active”.

In the case of `COCOCc1cc2c(cc1-c1cc3ccccc3c(=O)[nH]1)OCO2`, the IC50 (A549) is reported as 7.93 µM, the IC50 (HCT-15) is reported as 13.1 µM and the IC50 (SK-OV-3) is reported as 22.9 µM. For the same compound, the IC50 (SK-MEL-2) was 64.5 µM and the inhibition (Bos taurus [2]) was “Active”.

`C=CCn1c(-c2cc(OC)c(OC)cc2C=C)cc2ccccc2c1=O` showed an IC50 (A549) of 43.2 µM, an IC50 (HCT-15) of 75.2 µM and an IC50 (SK-OV-3) of 35.5 µM. For the same compound, the IC50 (SK-MEL-2) was 47.7 µM and the inhibition (Bos taurus [1]) was “Active”.

Work on `C=CCn1c(-c2cc(OC)c(OC)cc2C=O)cc2ccccc2c1=O` yielded an IC50 (A549) of 76.3 µM, an IC50 (HCT-15) of 77.5 µM and an IC50 (SK-OV-3) of 85.5 µM. The IC50 (SK-MEL-2) was 67.6 µM and the inhibition (Bos taurus [1]) was “Active”.

In the case of `C=CCn1c(-c2ccc(OC)cc2COCOC)cc2ccccc2c1=O`, the IC50 (A549) is reported as over 100 µM, the IC50 (HCT-15) is reported as 27.8 µM and the IC50 (SK-OV-3) is reported as over 100 µM. The IC50 (SK-MEL-2) was 42.6 µM and the inhibition (Bos taurus [1]) was “Active”.

Work on `COCOCc1cc(OC)c(OC)cc1-c1cc2ccccc2c(=O)[nH]1` yielded an IC50 (A549) of 85.1 µM, an IC50 (HCT-15) of 73.7 µM and an IC50 (SK-OV-3) of 87.7 µM. The IC50 (SK-MEL-2) was 55.2 µM and the inhibition (Bos taurus [1]) was “Active”.

With `O=c1c2ccccc2cc2n1CC=Cc1cc3c(cc1-2)OCO3` the IC50 (A549) was 17.1 µM, the IC50 (HCT-15) was 20.1 µM and the IC50 (SK-OV-3) was 29.1 µM. The IC50 (SK-MEL-2) was 28.6 µM and the inhibition (Bos taurus [1]) was “Active”.

`COc1ccc2c(c1)C=CCn1c-2cc2ccccc2c1=O` gave an IC50 (A549) of 6.48 µM, an IC50 (HCT-15) of 12.6 µM and an IC50 (SK-OV-3) of 24.3 µM. For the same compound, the IC50 (SK-MEL-2) was 7.74 µM and the inhibition (Bos taurus [1]) was “Active”.

Work on `C=CCn1c(-c2cc3c(cc2C=O)OCO3)cc2ccccc2c1=O` yielded an IC50 (A549) of 87.5 µM, an IC50 (HCT-15) of 54.1 µM and an IC50 (SK-OV-3) of 56.9 µM. The IC50 (SK-MEL-2) was over 100 µM and the inhibition (Bos taurus [1]) was “Active”.
